Laboratory results: ChEMBL document CHEMBL1155468, “Syntheses and evaluation of anticonvulsant profile and teratogenicity of novel amide derivatives of branched aliphatic carboxylic acids with 4-aminobenzensulfonamide” (J Med Chem, 2010)
Calls of active or inactive are those of the source. No cut-off for these calls is given here.

Tests used:
Mus musculus [1] = experiment: Anticonvulsant activity in CF1 albino mouse assessed as inhibition of maximal electroshock-induced seizures at 30 mg/kg, ip after 0.5 hrs; format: functional, organism-based; parameters: dose 30 mg/kg
Method in brief: (§1)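 Test compounds suspended in 0.5% methylcellulose and given ip to adult male CF no. 1 albino mice (18-25 g) at 0.01 mL/g body weight before maximal electroshock challenge.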

Mus musculus [2] = experiment: Anticonvulsant activity in CF1 albino mouse assessed as inhibition of subcutaneous pentylenetetrazole-induced seizures at 100 mg/kg, ip after 0.5 hrs; format: functional, organism-based; parameters: dose 100 mg/kg
Method in brief: (§2)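 Adult male CF no. 1 albino mice (18-25 g) dosed ip with compound suspended in 0.5% methylcellulose (0.01 mL/g). Convulsant: pentylenetetrazol dissolved in 0.9% saline as a 0.85% solution for mice, given subcutaneously.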

Mus musculus [3] = experiment: Neurotoxicity in CF1 albino mouse assessed as motor impairment at 300 mg/kg, ip after 0.5 hrs; format: toxicity, organism-based; parameters: dose 300 mg/kg, route intraperitoneal; conditions: in vivo
Mus musculus [4] = experiment: Neurotoxicity in CF1 albino mouse assessed as motor impairment at 30 mg/kg, ip after 0.5 hrs; format: toxicity, organism-based; parameters: dose 30 mg/kg, route intraperitoneal; conditions: in vivo
Mus musculus [5] = experiment: Anticonvulsant activity in CF1 albino mouse assessed as inhibition of maximal electroshock-induced seizures at 30 mg/kg, ip after 4 hrs; format: functional, organism-based; parameters: dose 30 mg/kg; method in brief: as §1
Mus musculus [6] = experiment: Neurotoxicity in CF1 albino mouse assessed as motor impairment at 100 mg/kg, ip after 4 hrs; format: toxicity, organism-based; parameters: dose 100 mg/kg, route intraperitoneal; conditions: in vivo
Mus musculus [7] = experiment: Anticonvulsant activity in CF1 albino mouse assessed as inhibition of subcutaneous pentylenetetrazole-induced seizures at 300 mg/kg, ip after 0.5 hrs; format: functional, organism-based; parameters: dose 300 mg/kg; method in brief: as §2
Mus musculus [8] = experiment: Anticonvulsant activity in CF1 albino mouse assessed as inhibition of maximal electroshock-induced seizures at 100 mg/kg, ip after 0.5 hrs; format: functional, organism-based; parameters: dose 100 mg/kg; method in brief: as §1
Mus musculus [9] = experiment: Anticonvulsant activity in CF1 albino mouse assessed as inhibition of subcutaneous pentylenetetrazole-induced seizures at 100 mg/kg, ip after 4 hrs; format: functional, organism-based; parameters: dose 100 mg/kg; method in brief: as §2
Mus musculus [10] = experiment: Anticonvulsant activity in CF1 albino mouse assessed as inhibition of maximal electroshock-induced seizures at 300 mg/kg, ip after 4 hrs; format: functional, organism-based; parameters: dose 300 mg/kg; method in brief: as §1
Mus musculus [11] = experiment: Neurotoxicity in CF1 albino mouse assessed as motor impairment at 30 mg/kg, ip after 4 hrs; format: toxicity, organism-based; parameters: dose 30 mg/kg, route intraperitoneal; conditions: in vivo
Mus musculus [12] = experiment: Anticonvulsant activity in CF1 albino mouse assessed as inhibition of subcutaneous pentylenetetrazole-induced seizures at 300 mg/kg, ip after 4 hrs; format: functional, organism-based; parameters: dose 300 mg/kg; method in brief: as §2
Mus musculus [13] = experiment: Neurotoxicity in CF1 albino mouse assessed as motor impairment at 100 mg/kg, ip after 0.5 hrs; format: toxicity, organism-based; parameters: dose 100 mg/kg, route intraperitoneal; conditions: in vivo
Mus musculus [14] = experiment: Anticonvulsant activity in CF1 albino mouse assessed as inhibition of maximal electroshock-induced seizures at 300 mg/kg, ip after 0.5 hrs; format: functional, organism-based; parameters: dose 300 mg/kg; method in brief: as §1
Mus musculus [15] = experiment: Anticonvulsant activity in CF1 albino mouse assessed as inhibition of subcutaneous pentylenetetrazole-induced seizures at 30 mg/kg, ip after 0.5 hrs; format: functional, organism-based; parameters: dose 30 mg/kg; method in brief: as §2
Mus musculus [16] = experiment: Anticonvulsant activity in CF1 albino mouse assessed as inhibition of subcutaneous pentylenetetrazole-induced seizures at 30 mg/kg, ip after 4 hrs; format: functional, organism-based; parameters: dose 30 mg/kg; method in brief: as §2
Mus musculus [17] = experiment: Neurotoxicity in CF1 albino mouse assessed as motor impairment at 300 mg/kg, ip after 4 hrs; format: toxicity, organism-based; parameters: dose 300 mg/kg, route intraperitoneal; conditions: in vivo
Mus musculus [18] = experiment: Anticonvulsant activity in CF1 albino mouse assessed as inhibition of maximal electroshock-induced seizures at 100 mg/kg, ip after 4 hrs; format: functional, organism-based; parameters: dose 100 mg/kg; method in brief: as §1
Rattus norvegicus [19] = experiment: Neurotoxicity in Sprague-Dawley rat assessed as motor impairment at 30 mg/kg, po after 0.25 to 4 hrs; conditions: in vivo
Rattus norvegicus [20] = experiment: Anticonvulsant activity in Sprague-Dawley rat assessed as inhibition of maximal electroshock-induced seizures at 30 mg/kg, po after 30 mins
Rattus norvegicus [21] = experiment: Anticonvulsant activity in Sprague-Dawley rat assessed as inhibition of maximal electroshock-induced seizures at 30 mg/kg, po after 15 mins
Rattus norvegicus [22] = experiment: Anticonvulsant activity in Sprague-Dawley rat assessed as inhibition of maximal electroshock-induced seizures at 30 mg/kg, po after 2 hrs
Rattus norvegicus [23] = experiment: Anticonvulsant activity in Sprague-Dawley rat assessed as inhibition of maximal electroshock-induced seizures at 30 mg/kg, po after 1 hr
Rattus norvegicus [24] = experiment: Anticonvulsant activity in Sprague-Dawley rat assessed as inhibition of maximal electroshock-induced seizures at 30 mg/kg, po after 4 hrs
Rattus norvegicus [25] = species: Rattus norvegicus; experiment: Protective index, ratio of TD50 for rat to ED50 for maximal electroshock-induced rat seizure model
Rattus norvegicus [26] = experiment: Anticonvulsant activity in po dosed rat assessed as inhibition of maximal electroshock-induced seizures

Row | Structure (SMILES) | Activity (Mus musculus [1]) | Activity (Mus musculus [2]) | Activity (Mus musculus [3]) | Activity (Mus musculus [4]) | Activity (Mus musculus [5]) | Activity (Mus musculus [6]) | Activity (Mus musculus [7]) | Activity (Mus musculus [8]) | Activity (Mus musculus [9]) | Activity (Mus musculus [10]) | Activity (Mus musculus [11]) | Activity (Mus musculus [12]) | Activity (Mus musculus [13]) | Activity (Mus musculus [14]) | Activity (Mus musculus [15]) | Activity (Mus musculus [16]) | Activity (Mus musculus [17]) | Activity (Mus musculus [18]) | Activity (Rattus norvegicus [19]) | Activity (Rattus norvegicus [20]) | other results
1 | CC(C)(C)C(=O)NCc1ccc(S(N)(=O)=O)cc1 | inactive | inactive | Non-toxic | Non-toxic | inactive | Non-toxic | inactive | inactive | inactive | inactive | Non-toxic | inactive | Non-toxic | inactive | inactive | inactive | Non-toxic | inactive |  |  | 
2 | CCC(CC)C(=O)NCCc1ccc(S(N)(=O)=O)cc1 | inactive | inactive | Non-toxic | Non-toxic | Active | Non-toxic | inactive | inactive | inactive | Active | Non-toxic | inactive | Non-toxic | inactive | inactive | inactive | Non-toxic |  | Non-toxic |  | 
3 | CCC(C)C(CC)C(=O)Nc1ccc(S(N)(=O)=O)cc1 (centres undefined) | inactive | inactive | Non-toxic | Non-toxic | inactive | Non-toxic | inactive |  | inactive | Active | Non-toxic | inactive | Non-toxic |  | inactive | inactive | Non-toxic | Active | Non-toxic | inactive | Activity (Rattus norvegicus [21]): inactive; Activity (Rattus norvegicus [22]): Active
4 | CCCC(C(=O)Nc1ccc(S(N)(=O)=O)cc1)C(C)(C)C (centres undefined) | inactive | inactive | Non-toxic | Non-toxic | inactive | Non-toxic | inactive | inactive | inactive | inactive | Non-toxic | inactive | Non-toxic | inactive | inactive | inactive | Non-toxic | inactive | Non-toxic | inactive | Activity (Rattus norvegicus [23]): inactive; Activity (Rattus norvegicus [24]): inactive; Activity (Rattus norvegicus [22]): inactive
5 | CCC(C(=O)Nc1ccc(S(N)(=O)=O)cc1)C(C)(C)C (centres undefined) | inactive | inactive | Non-toxic | Non-toxic | inactive | Non-toxic | inactive | inactive | inactive | Active | Non-toxic | inactive | Non-toxic | inactive | inactive | inactive | Non-toxic |  | Non-toxic | inactive | Activity (Rattus norvegicus [23]): inactive; Activity (Rattus norvegicus [21]): inactive
6 | CCCC(CCC)C(=O)Nc1nnc(S(N)(=O)=O)s1 |  |  |  |  |  |  |  |  |  |  |  |  |  |  |  |  |  |  |  |  | Ratio TD50/ED50 (Rattus norvegicus [25]): >50
7 | CC1(C)C(C(=O)Nc2nnc(S(N)(=O)=O)s2)C1(C)C |  |  |  |  |  |  |  |  |  |  |  |  |  |  |  |  |  |  |  |  | Ratio TD50/ED50 (Rattus norvegicus [25]): >50
8 | CC(C)C(C(=O)Nc1ccc(S(N)(=O)=O)cc1)C(C)(C)C (centres undefined) | inactive | inactive | Non-toxic | Non-toxic | inactive | Non-toxic | inactive |  | inactive | Active | Non-toxic | inactive | Non-toxic | inactive | inactive | inactive | Non-toxic | Active | Non-toxic | inactive | Activity (Rattus norvegicus [23]): inactive; Ratio TD50/ED50 (Rattus norvegicus [25]): >27.7; ED50 (Rattus norvegicus [26]): 18 mg/kg; Activity (Rattus norvegicus [21]): inactive; Activity (Rattus norvegicus [22]): inactive
9 | CC1(C)C(C(=O)Nc2ccc(S(N)(=O)=O)cc2)C1(C)C |  |  |  |  |  |  |  |  |  |  |  |  |  |  |  |  |  |  |  |  | ED50 (Rattus norvegicus [26]): 26 mg/kg
10 | CCCC(CCC)C(=O)Nc1ccc(S(N)(=O)=O)cc1 |  |  |  |  |  |  |  |  |  |  |  |  |  |  |  |  |  |  |  |  | ED50 (Rattus norvegicus [26]): 21 mg/kg
11 | CC(C)(C)CC(=O)NCc1ccc(S(N)(=O)=O)cc1 | inactive | inactive | Non-toxic | Non-toxic | inactive | Non-toxic | inactive | inactive | inactive | Active | Non-toxic | inactive | Non-toxic | inactive | inactive | inactive | Non-toxic |  | Non-toxic | inactive | Activity (Rattus norvegicus [21]): inactive
12 | CCC(C)C(C(=O)Nc1ccc(S(N)(=O)=O)cc1)C(C)C (centres undefined) | inactive | inactive | Non-toxic | Non-toxic | inactive | Non-toxic | inactive | inactive | inactive | inactive | Non-toxic | inactive | Non-toxic | inactive | inactive | inactive | Non-toxic | inactive | Non-toxic | inactive | Activity (Rattus norvegicus [24]): inactive; Activity (Rattus norvegicus [21]): inactive; Activity (Rattus norvegicus [22]): inactive
13 | CC(C)C(C(=O)Nc1ccc(S(N)(=O)=O)cc1)C(C)C | inactive | inactive | Non-toxic | Non-toxic | inactive | Non-toxic | inactive | inactive | inactive | inactive | Non-toxic | inactive | Non-toxic | inactive | inactive | inactive | Non-toxic | inactive | Non-toxic | inactive | Activity (Rattus norvegicus [23]): inactive; Activity (Rattus norvegicus [21]): inactive; Activity (Rattus norvegicus [22]): inactive
